Source: ChEMBL document CHEMBL1121525, “Folate analogues altered in the C9--N10 bridge region. 14. 11-Oxahomofolic acid, a potential antitumor agent” (J Med Chem, 1980)
In brackets after ≈: the same amount, converted by molar mass.

How the values were obtained:
Format in all cases: functional, organism-based
Lacticaseibacillus casei [1] = assay: Compound was measured for the 50% growth inhibition of Lactobacillus casei MTX resistant microorganism.; conditions: for IC50: Lacticaseibacillus casei, read-out: I50
How it was run: (§1)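 Drug solution concentrations were set either by weight or by UV absorbance at pH 7.4, using extinction coefficients of 9600 at 270 nm or 10 250 at 301 nm. The 7,8-dihydro form was made by treating the potassium salt with excess sodium dithionite at room temperature. The tetrahydro forms came from catalytic or enzymatic reduction.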

Enterococcus faecium [2] = assay: Compound was measured for the 50% growth inhibition of Streptococcus faecium ATCC 8043 microorganism.; conditions: for IC50: Enterococcus faecium, ATCC 8043, read-out: I50
How it was run: (§2)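 Growth-inhibition test. The reduced test forms were quantified by UV absorbance at pH 7.4 using a molar absorptivity at 270 or 301 nm. Other forms were quantified by weight. The 7,8-dihydro form was made by excess sodium dithionite reduction of the aqueous potassium salt at room temperature.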

Lacticaseibacillus casei [3] = assay: Compound was measured for the 50% growth inhibition of Lactobacillus casei ATCC 7469 microorganism.; conditions: for IC50: Lacticaseibacillus casei, ATCC 7469, read-out: I50; how it was run: as §1
Enterococcus faecium [4] = assay: Compound was measured for the 50% growth inhibition of Streptococcus faecium MTX resistant microorganism.; conditions: for IC50: Enterococcus faecium, read-out: I50; how it was run: as §2

Row | Structure (SMILES) | IC50 (Lacticaseibacillus casei [1]) [ng/mL] | IC50 (Enterococcus faecium [2]) [ng/mL] | IC50 (Lacticaseibacillus casei [3]) [ng/mL] | IC50 (Enterococcus faecium [4]) [ng/mL] | I50 (Lacticaseibacillus casei [1]) [ng/mL] | I50 (Enterococcus faecium [2]) [ng/mL] | I50 (Lacticaseibacillus casei [3]) [ng/mL] | I50 (Enterococcus faecium [4]) [ng/mL]
1 | Nc1nc(O)c2nc(CCOc3ccc(C(=O)NC(CCC(=O)O)C(=O)O)cc3)cnc2n1 (stereo not drawn) | 1000 (≈ 2.19 µM) | 14 (≈ 0.0307 µM) | 320 (≈ 0.701 µM) | 260 (≈ 0.57 µM) |  |  |  | 
2 | Nc1nc(O)c2c(n1)NCC(CCOc1ccc(C(=O)NC(CCC(=O)O)C(=O)O)cc1)=N2 (stereo not drawn) | 700 (≈ 1.53 µM) |  | 240 (≈ 0.524 µM) |  |  |  |  | 
3 | Nc1nc(O)c2c(n1)NCC(CCOc1ccc(C(=O)NC(CCC(=O)O)C(=O)O)cc1)N2 (racemic) |  |  |  |  | 19 | 0.7 | 10 | 50
4 | Nc1nc(O)c2c(n1)NCC(CCOc1ccc(C(=O)NC(CCC(=O)O)C(=O)O)cc1)N2 (stereo in doubt) |  |  |  |  | 64 | 9 | 56 | > 200
5 | CN(Cc1cnc2nc(N)nc(N)c2n1)c1ccc(C(=O)N[C@@H](CCC(=O)O)C(=O)O)cc1 [METHOTREXATE] |  | 0.05 (≈ 0.00011 µM) | 0.07 (≈ 0.000154 µM) | 3500 (≈ 7.7 µM) | > 500000 |  |  | 
